Assay results reported in ChEMBL document CHEMBL1914440, “Discovery of potent, selective, and orally bioavailable alkynylphenoxyacetic acid CRTH2 (DP2) receptor antagonists for the treatment of allergic inflammatory diseases” (J Med Chem, 2011).

target: T1, Prostaglandin D2 receptor 2 (Homo sapiens, UniProt Q9Y5Y4); assay: Displacement of [3H]PGD2 from human CRTH2 expressed in chinese hamster CHO cells by liquid scintillation counting; type: cell-based
T1 sequence (Q9Y5Y4 whole entry): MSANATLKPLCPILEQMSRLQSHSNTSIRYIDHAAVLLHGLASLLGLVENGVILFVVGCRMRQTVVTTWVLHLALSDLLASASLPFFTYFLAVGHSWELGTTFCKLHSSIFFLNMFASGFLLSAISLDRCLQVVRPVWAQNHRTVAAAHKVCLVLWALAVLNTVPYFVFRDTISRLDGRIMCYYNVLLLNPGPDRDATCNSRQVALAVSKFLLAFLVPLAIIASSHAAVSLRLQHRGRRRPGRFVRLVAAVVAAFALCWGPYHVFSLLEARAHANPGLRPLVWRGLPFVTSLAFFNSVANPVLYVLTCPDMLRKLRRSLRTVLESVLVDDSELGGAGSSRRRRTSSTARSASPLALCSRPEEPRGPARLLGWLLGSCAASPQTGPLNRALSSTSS
Method in brief: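 Scintillation proximity competition assay: 2–5 μg human CRTH2 cell membranes, 1.5 nM [3H]PGD2, WGA-SPA beads, 10 mM HEPES/KOH pH 7.4, 10 mM MnCl2, protease inhibitors, 1% DMSO; 90 min, room temperature, shaking. Nonspecific binding defined with 1 μM PGD2. Ki by Cheng–Prusoff, mean of ≥3 independent dose–response experiments.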

| Structure (SMILES) | Ki |
| --- | --- |
| CCCS(=O)(=O)c1cccc(C#Cc2cc(-c3sc(C)nc3C)ccc2OCC(=O)O)c1 | 54 nM |
| Cc1ccc(S(=O)(=O)NC(C)(C)C)cc1C#Cc1cc(Cl)ccc1OCC(=O)O | 5 nM |
| CCCS(=O)(=O)c1cccc(C#Cc2cc(-c3ccsc3)ccc2OCC(=O)O)c1 | 18 nM |
| CCCS(=O)(=O)c1cccc(C#Cc2cc(C(F)(F)F)ccc2OCC(=O)O)c1 | 10 nM |
| O=C(O)COc1cc(F)ccc1C#Cc1ccccc1Cl | 4780 nM |
| Cc1ccc(S(=O)(=O)Cc2ccccc2)cc1C#Cc1cc(Cl)ccc1OCC(=O)O | 5 nM |
| CCN(CC)S(=O)(=O)c1ccc(C)c(C#Cc2cc(Cl)ccc2OCC(=O)O)c1 | 3.4 nM |
| CCCS(=O)(=O)c1cccc(C#Cc2c(Cl)cccc2OCC(=O)O)c1 | 55 nM |
| CCCS(=O)(=O)c1cccc(C#Cc2cc(F)ccc2OCC(=O)O)c1 | 65 nM |
| CCS(=O)(=O)c1ccc(C)c(C#Cc2cc(Cl)ccc2OCC(=O)O)c1 | 8.6 nM |
| Cc1ccc(S(=O)(=O)CCc2ccccc2)cc1C#Cc1cc(Cl)ccc1OCC(=O)O | 7 nM |
| Cc1ccc(S(=O)(=O)N(C)CCCN(C)C)cc1C#Cc1cc(Cl)ccc1OCC(=O)O | 287 nM |
| COc1cccc(-c2ccc(C#Cc3cc(Cl)ccc3OCC(=O)O)cc2S(C)(=O)=O)c1 | 8 nM |
| O=C(O)COc1ccc(Cl)cc1C#Cc1cncc(S(=O)(=O)NCCO)c1 | 301 nM |
| Cc1ccc(S(=O)(=O)N2CCN(C)CC2)cc1C#Cc1cc(Cl)ccc1OCC(=O)O | 21 nM |
| COc1ccc(-c2ccc(C#Cc3cc(Cl)ccc3OCC(=O)O)cc2S(C)(=O)=O)cc1 | 7 nM |
| CCN(CC)C(=O)c1ccc(C#Cc2cc(Cl)ccc2OCC(=O)O)cc1S(=O)(=O)C(C)C | 46 nM |
| Cc1ccc(S(=O)(=O)N(C)CCN(C)C)cc1C#Cc1cc(Cl)ccc1OCC(=O)O | 369 nM |
| CS(=O)(=O)c1cc(C#Cc2cc(Cl)ccc2OCC(=O)O)ccc1-c1ccc(C(F)(F)F)cc1 | 43 nM |
| CC(C)S(=O)(=O)c1cc(C#Cc2cc(Cl)ccc2OCC(=O)O)ccc1C(=O)N1CCOCC1 | 87 nM |

Next, values leading:

| Ki | Structure (SMILES) |
| --- | --- |
| 73 nM | O=C(O)COc1ccc(Cl)cc1C#Cc1cc(CO)ccc1F |
| 28 nM | CC1(O)c2ccc(C#Cc3cc(Cl)ccc3OCC(=O)O)cc2S(=O)(=O)C1(C)C (stereo not drawn) |
| 24 nM | N#Cc1ccc(OCC(=O)O)c(C#Cc2ccccc2Cl)c1 |
| 54 nM | CS(=O)(=O)Nc1cccc(C#Cc2cc(Cl)ccc2OCC(=O)O)c1 |
| 21 nM | COC1c2ccc(C#Cc3cc(Cl)ccc3OCC(=O)O)cc2S(=O)(=O)C1(C)C (stereo not drawn) |
| 3.2 nM | C[S+]([O-])c1cccc(C#Cc2cc(Cl)ccc2OCC(=O)O)c1 (stereo not drawn) |
| 60 nM | O=C(O)COc1ccc(Cl)cc1C#Cc1ccc(Cl)cc1 |
| 19 nM | CS(=O)(=O)Nc1cncc(C#Cc2cc(Cl)ccc2OCC(=O)O)c1 |
| 25 nM | Cc1ccncc1C#Cc1cc(Cl)ccc1OCC(=O)O |
| 31 nM | CC1(C)C(=O)c2ccc(C#Cc3cc(Cl)ccc3OCC(=O)O)cc2S1(=O)=O |
| 14 nM | CS(=O)(=O)c1cc(C#Cc2cc(Cl)ccc2OCC(=O)O)ccc1-c1ccc(Cl)cc1 |
| 378 nM | CN(c1cncc(C#Cc2cc(Cl)ccc2OCC(=O)O)c1)S(C)(=O)=O |
| 14 nM | CN(C)S(=O)(=O)c1cccc(C#Cc2cc(Cl)ccc2OCC(=O)O)c1 |
| 108 nM | O=C(O)COc1ccc(Cl)cc1C#Cc1ccccc1 |
| 1470 nM | Cn1ccnc1C#Cc1cc(Cl)ccc1OCC(=O)O |
| 4.9 nM | CC(C)Cc1ccncc1C#Cc1cc(Cl)ccc1OCC(=O)O |
| 28 nM | O=C(O)COc1ccc(Cl)cc1C#Cc1cccc(S(=O)(=O)CCCO)c1 |
| 5 nM | CS(=O)(=O)c1cc(C#Cc2cc(Cl)ccc2OCC(=O)O)ccc1-c1ccccc1 |
| 47 nM | O=C(O)COc1ccc(Cl)cc1C#Cc1ccccc1F |
| 122 nM | CN(c1cccc(C#Cc2cc(Cl)ccc2OCC(=O)O)c1)S(C)(=O)=O |
| 60 nM | CS(=O)(=O)c1cncc(C#Cc2cc(Cl)ccc2OCC(=O)O)c1 |
| 183 nM | O=C(O)COc1ccc(Cl)cc1C#Cc1ccc(Cl)s1 |
| 25 nM | O=C(O)COc1ccc(Cl)cc1C#Cc1ccc2c(c1)S(=O)(=O)C=C2 |
